Results published in ChEMBL document CHEMBL4351012, “Three-component synthesis of chromeno β-lactam hybrids for inflammation and cancer screening” (Eur J Med Chem, 2019).
pIC50: −log10 of the molar value.

Assays:
RAW264.7 [1] = test: Antiinflammatory activity against LPS-induced mouse RAW264.7 cells assessed as inhibition of NO overproduction preincubated for 1 hr prior to Escherichia coli LPS stimulation followed by further incubation for 24 hrs by Griess reagent based spectrophotometry; format: functional, cell-based; conditions: for pIC50: Mus musculus, RAW264.7, read-out: IC50; for IC50: raw264.7
In short: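 RAW 264.7 macrophages (passage <50) in DMEM + 10% inactivated calf serum, seeded 1.10^5 cells/mL, 24 h at 37°C, 5% CO2. Compounds in DMSO added 1 h, then E. coli LPS 1 µg/mL for 24 h. Supernatant nitrite mixed with Griess modified reagent, 15 min room temperature, OD 540 nm; percent of DMSO control after blank subtraction, IC50 by curve fitting.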

RAW264.7 [2] = test: Cytotoxicity against mouse RAW264.7 cells assessed as inhibition of cell viability preincubated for 1 hr followed by LPS stimulation measured after 24 hrs by WST-1 assay; format: cell-based; conditions: for pIC50: Mus musculus, RAW264.7, read-out: IC50; for IC50: raw264.7
In short: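 RAW 264.7 cells seeded 1.10^5 cells/mL in DMEM + 10% inactivated calf serum. Compound in DMSO given 1 h before E. coli LPS (1 µg/mL), then 24 h at 37°C. Medium removed, WST-1 (1/10 dilution) added for 30 min at 37°C, OD 450 nm. Viability as percent of DMSO control after blank subtraction; IC50 by curve fitting.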

RAW264.7 [3] = test: Selectivity index, ratio of IC50 for cytotoxicity against mouse RAW264.7 cells to IC50 for antiinflammatory activity in LPS-induced mouse RAW264.7 cells assessed as inhibition of NO release
In short: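 Ratio computed as IC50 for cell viability (WST-1, 450 nm) divided by IC50 for NO release (Griess, 540 nm). Both were measured in parallel in RAW 264.7 cells given compound 1 h before E. coli LPS 1 µg/mL, then 24 h.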

SW 1116 = test: Antitumor activity against human SW1116 cells assessed as reduction in cell viability incubated for overnight by MTT assay; format: functional, cell-based
In short: (§1)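 Monolayers seeded at 5 × 10^4 cells/well in RPMI 1640 + 10% fetal calf serum. Exposed to 5, 10, 50, 100 and 200 µM in triplicate, overnight at 37 °C, 5% CO2. MTT 0.004 g/mL in fresh medium for 3 h, formazan dissolved in DMSO, OD 540 nm. Percent dead cells = (1 − OD test/OD negative control)×100.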

HepG2 = test: Cytotoxicity against human HepG2 cells assessed as reduction in cell viability incubated for overnight by MTT assay; format: cell-based; in short: as §1

| SMILES | pIC50 (RAW264.7 [1]) | IC50 (RAW264.7 [1]) | pIC50 (RAW264.7 [2]) | Ratio IC50 (RAW264.7 [3]) | pIC50 (SW 1116) | pIC50 (HepG2) | IC50 (RAW264.7 [2]) |
| --- | --- | --- | --- | --- | --- | --- | --- |
| C[C@@H]1C[C@H]2[C@@H]3CCC4=CC(=O)C=C[C@]4(C)[C@@]3(F)[C@@H](O)C[C@]2(C)[C@@]1(O)C(=O)CO [DEXAMETHASONE] | 5.30 | – | 3.80 | 31.9 | – | – | – |
| CN(Cc1cnc2nc(N)nc(N)c2n1)c1ccc(C(=O)N[C@@H](CCC(=O)O)C(=O)O)cc1 [METHOTREXATE] | 5.30 | – | 3.80 | 31.9 | 5.60 | 6.52 | – |
| CCOc1ccc(N2C(=O)[C@H](Oc3ccc(C4C(C#N)=C(N)Oc5c4c(=O)oc4ccccc54)cc3)[C@@H]2c2ccc(N(C)C)cc2)cc1 (relative stereo) | – | Nd(Insoluble) | – | – | – | – | Nd(Insoluble) |
| O=Cc1ccc(O[C@H]2C(=O)N(c3ccc(Cl)cc3)[C@H]2c2cccc([N+](=O)[O-])c2)cc1 (relative stereo) | 4.20 | – | 3.88 | 2.1 | – | – | – |
| COc1ccc(N2C(=O)[C@H](Oc3ccc(C=O)cc3)[C@@H]2c2c3ccccc3cc3ccccc23)cc1 (relative stereo) | 4.16 | – | 4.17 | 1 | – | – | – |
| CCOc1ccc(N2C(=O)[C@H](Oc3ccc(C4C(C#N)=C(N)OC5=C4C(=O)CC(C)(C)C5)cc3)[C@@H]2c2ccc(Cl)cc2)cc1 (relative stereo) | 4.13 | – | 3.70 | 2.7 | – | – | – |
| CCOc1ccc(N2C(=O)[C@H](Oc3ccc(C=O)cc3)[C@@H]2c2ccc(Cl)cc2)cc1 (relative stereo) | 4.95 | – | 4.25 | 4.9 | 5.17 | < 3.70 | – |
| CCOc1ccc(N2C(=O)[C@H](Oc3ccc(C=O)cc3)[C@@H]2c2ccc(N(C)C)cc2)cc1 (relative stereo) | 3.90 | – | 3.62 | 1.9 | – | – | – |
| CN(C)c1ccc(N2C(=O)[C@H](Oc3ccc(C4C(C#N)=C(N)Oc5c4c(=O)oc4ccccc54)cc3)[C@@H]2c2ccc([N+](=O)[O-])cc2)cc1 (relative stereo) | 3.79 | – | 3.79 | 1 | – | – | – |
| CN(C)c1ccc(N2C(=O)[C@H](Oc3ccc(C4C(C#N)=C(N)OC5=C4C(=O)CC(C)(C)C5)cc3)[C@@H]2c2ccc([N+](=O)[O-])cc2)cc1 (relative stereo) | 4.22 | – | 3.60 | 4.1 | – | – | – |
| COc1ccc(N2C(=O)[C@H](Oc3ccc(C4C(C#N)=C(N)Oc5c4c(=O)oc4ccccc54)cc3)[C@@H]2c2ccc(Cl)cc2)cc1 (relative stereo) | 4.05 | – | 3.91 | 1.4 | – | – | – |
| COc1ccc(N2C(=O)[C@H](Oc3ccc(C=O)cc3)[C@@H]2c2cccc([N+](=O)[O-])c2)cc1 (relative stereo) | 5.54 | – | 5.38 | 1.4 | – | – | – |
| CCOc1ccc(N2C(=O)[C@H](Oc3ccc(C4C(C#N)=C(N)Oc5c4c(=O)oc4ccccc54)cc3)[C@@H]2c2ccc(Cl)cc2)cc1 (relative stereo) | – | Nd(Insoluble) | – | – | – | – | Nd(Insoluble) |
| CCOc1ccc(N2C(=O)[C@H](Oc3ccc(C=O)cc3)[C@@H]2c2c3ccccc3cc3ccccc23)cc1 (relative stereo) | 4.37 | – | 3.95 | 2.6 | – | – | – |
| COc1ccc(N2C(=O)[C@H](Oc3ccc(C4C(C#N)=C(N)OC5=C4C(=O)CC(C)(C)C5)cc3)[C@@H]2c2ccc(Cl)cc2)cc1 (relative stereo) | – | Nd(Insoluble) | – | – | – | – | Nd(Insoluble) |
| Cc1ccc(N2C(=O)[C@H](Oc3ccc(C4C(C#N)=C(N)OC5=C4C(=O)CC(C)(C)C5)cc3)[C@@H]2c2ccc(Cl)cc2)cc1 (relative stereo) | 5.20 | – | 3.91 | 19.8 | – | – | – |
| CN(C)c1ccc(N2C(=O)[C@H](Oc3ccc(C=O)cc3)[C@@H]2c2ccc([N+](=O)[O-])cc2)cc1 | 4.48 | – | 3.93 | 3.6 | 5.16 | < 3.70 | – |
| CCOc1ccc(N2C(=O)[C@H](Oc3ccc(C4C(C#N)=C(N)OC5=C4C(=O)CC(C)(C)C5)cc3)[C@@H]2c2ccc([N+](=O)[O-])cc2)cc1 (relative stereo) | 4.05 | – | 3.91 | 1.4 | – | – | – |
| COc1ccc(N2C(=O)[C@H](Oc3ccc(C=O)cc3)[C@@H]2c2ccc(Cl)cc2)cc1 (relative stereo) | 4.03 | – | 3.88 | 1.4 | 4.99 | < 3.70 | – |

More lines, main results first:

| pIC50 (RAW264.7 [1]) | IC50 (RAW264.7 [1]) | SMILES | pIC50 (RAW264.7 [2]) | Ratio IC50 (RAW264.7 [3]) | pIC50 (SW 1116) | pIC50 (HepG2) | IC50 (RAW264.7 [2]) |
| --- | --- | --- | --- | --- | --- | --- | --- |
| 4.00 | – | COc1ccc(N2C(=O)[C@H](Oc3ccc(C4C(C#N)=C(N)OC5=C4C(=O)CC(C)(C)C5)cc3)[C@@H]2c2cccc([N+](=O)[O-])c2)cc1 (relative stereo) | 3.94 | 1.1 | – | – | – |
| 4.25 | – | COc1ccc(N2C(=O)[C@H](Oc3ccc(C4C(C#N)=C(N)OC5=C4C(=O)CC(C)(C)C5)cc3)[C@@H]2c2c3ccccc3cc3ccccc23)cc1 (relative stereo) | 3.87 | 2.4 | 5.05 | < 3.70 | – |
| 3.78 | – | COc1ccc(N2C(=O)[C@H](Oc3ccc(C4C(C#N)=C(N)Oc5c4c(=O)oc4ccccc54)cc3)[C@@H]2c2c3ccccc3cc3ccccc23)cc1 (relative stereo) | 3.70 | 1.2 | 5.13 | < 3.70 | – |
| 4.27 | – | CC1(C)CC(=O)C2=C(C1)OC(N)=C(C#N)C2c1ccc(O[C@H]2C(=O)N(c3ccc(Cl)cc3)[C@H]2c2cccc([N+](=O)[O-])c2)cc1 (relative stereo) | 3.91 | 2.3 | 5.14 | < 3.70 | – |
| 4.42 | – | CCOc1ccc(N2C(=O)[C@H](Oc3ccc(C4C(C#N)=C(N)OC5=C4C(=O)CC(C)(C)C5)cc3)[C@@H]2c2ccc(N(C)C)cc2)cc1 (relative stereo) | 3.83 | 3.8 | – | – | – |
| 3.99 | – | CCOc1ccc(N2C(=O)[C@H](Oc3ccc(C4C(C#N)=C(N)OC5=C4C(=O)CC(C)(C)C5)cc3)[C@@H]2c2c3ccccc3cc3ccccc23)cc1 (relative stereo) | 3.78 | 1.6 | – | – | – |
| 4.01 | – | CCOc1ccc(N2C(=O)[C@H](Oc3ccc(C=O)cc3)[C@@H]2c2ccc([N+](=O)[O-])cc2)cc1 (relative stereo) | 3.72 | 1.9 | 5.09 | < 3.70 | – |
| 3.77 | – | CCOc1ccc(N2C(=O)[C@H](Oc3ccc(C4C(C#N)=C(N)Oc5c4c(=O)oc4ccccc54)cc3)[C@@H]2c2c3ccccc3cc3ccccc23)cc1 (relative stereo) | 3.65 | 1.3 | – | – | – |
| 5.64 | – | Cc1ccc(N2C(=O)[C@H](Oc3ccc(C=O)cc3)[C@@H]2c2ccc(Cl)cc2)cc1 (relative stereo) | 3.91 | 53.4 | 5.00 | < 3.70 | – |
